Screening data: PubChem, several laboratories
TAG inh – inhibitors of triacylglycerol accumulation, primary screen, cell-based, uHTS, fluorescence, H9c2. H9c2 cells, Nile Red lipid (TAG) fluorescence; cells loaded with 200 µM oleic acid. inhibition, % at 12.5 µM. actives 0.66% (n = 230,000);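 active means pattern-corrected inhibition of lipid staining of at least 50% with the nuclear-stain viability signal not falling by more than 50%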;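 further: 0% = DMSO wells and 100% = triacsin C control wells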
MC4R antag cAMP – MC4R antagonists of cAMP signaling, primary screen, cell-based, TR-FRET, antagonist arm of biased-ligand search | MC4R-expressing cells, MTII-stimulated cAMP, LANCE TR-FRET | Melanocortin receptor 4 (Homo sapiens), P32245 | inhibition, % at 6.5 µM | AID 540295, 2011 | actives 0.48% (n = 360,000);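 active means inhibition above its plate's cutoff, the mean of tested wells on that plate plus 3 SD, cut at about 29% in these data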;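 further: 0% = Melanotan II alone and 100% = Melanotan II plus saturating MCL0020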
Target sequence (P32245 whole entry, looked up): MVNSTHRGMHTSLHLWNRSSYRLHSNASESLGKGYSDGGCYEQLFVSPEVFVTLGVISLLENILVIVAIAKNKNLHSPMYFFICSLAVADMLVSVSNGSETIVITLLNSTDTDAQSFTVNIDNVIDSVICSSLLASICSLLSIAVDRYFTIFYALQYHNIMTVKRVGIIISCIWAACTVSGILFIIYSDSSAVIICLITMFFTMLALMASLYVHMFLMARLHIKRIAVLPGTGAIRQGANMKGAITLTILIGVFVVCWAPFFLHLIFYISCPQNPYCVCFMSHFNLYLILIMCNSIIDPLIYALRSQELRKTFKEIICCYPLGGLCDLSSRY
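system = U2OS cells with stable human MC4R expression | also added = Melanotan II challenge after compound preincubation | dosing = one concentration, 6.5 µM nominal | incubation = compound 30 min, challenge 1 h, detection 1 h | measured by = TR-FRET with Eu-cAMP and labeled anti-cAMP, 671 nm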
aDG glyco up – activators of alpha-DG glycosylation, primary screen, uHTS, Pro5-aDG cells, AlphaScreen; AID 624168, 2012; alpha-DG glycosylation AlphaScreen (IIH6); 0% Pro5, 100% B10-LARGE cell signal; activation, % at 10 µM; actives 0.22% (n = 360,000);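 active means activation of at least 8% versus controls, or a plate z-score of at least 8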;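 further: Pro5 are CHO cells carrying HIG-tagged alpha-DG that lacks glycosylation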
TbMetRS inhib – T. brucei MetRS inhibitors, primary screen, biochemical, luminescence | methionyl-tRNA synthetase (Trypanosoma brucei brucei) | purified T. brucei MetRS, ATP depletion, Kinase-Glo luminescence | inhibition, % at 11.9 µM | actives 0.4% (n = 360,000) | AID 624268, 2012;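 active means inhibition above a per-plate cutoff of the control wells' mean inhibition plus 3 SD, cut at about 5.5% in these data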;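 further: 0% = DMSO wells median and 100% = median of wells with control inhibitor compound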
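Measured by: Kinase-Glo luciferase luminescence reporting remaining unconsumed ATP. Material: purified T. brucei MetRS enzyme. Doses: 11.9 µM compound single dose, 0.9% DMSO. Medium: HEPES buffer containing pyrophosphatase, BSA, spermine, DTT. Times: 15 min preincubation, 2 h reaction, all 25 °C. Reagent: methionine, ATP and bulk E. coli tRNA.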
NTR1 ag – agonists of human NTR1, primary screen, imaging, U2OS cells, beta-arrestin-GFP, high content. Neurotensin receptor type 1 (Homo sapiens), P30989. NTR1-U2OS beta-arrestin-GFP spot imaging, agonist mode. activation, % at 20 µM. actives 0.17% (n = 330,000);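 active means activation at or above 40% of the spot to cytoplasm intensity ratio, with at least 20 cells analyzed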;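 further: 0% = DMSO without peptide and 100% = 100 nM NTR1 peptide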
MC4R ag barr – MC4R agonists recruiting beta-arrestin, primary screen, cell-based, luminescence, agonist arm of biased-ligand search | Melanocortin receptor 4 (Homo sapiens), P32245 | U2OS MC4R beta-arrestin complementation; percent of melanotan II response, DMSO zero | activation, % at 8.9 µM | actives 0.98% (n = 360,000) | AID 540308, 2011;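 active means activation above a per-plate cutoff, the mean activation of sample wells on that plate plus 3 SD, cut at about 8% in these data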
H9c2 TAG conf – triacylglycerol accumulation inhibitors, retest, confirmation, cell-based, single concentration, Nile Red fluorescence, H9c2; actives 71% (n = 990); H9c2 lipid accumulation; cells loaded with 200 µM oleic acid; shares compounds with TAG inh; inhibition, % at 12.5 µM; AID 651629, 2012;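 active means mean inhibition across replicates of 40% or more; inactive means mean inhibition below 40%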;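 further: plate controls were DMSO only wells for no effect and Triacsin C treated wells for full effect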
The depositor's hits bear a star; . = not tested or not shown; ! = repeats disagree. Shown are actives, neighbours in structure and some others; about 2.4% of the full set was active somewhere.

SMILES	TAG inh	MC4R antag cAMP	aDG glyco up	TbMetRS inhib	NTR1 ag	MC4R ag barr	H9c2 TAG conf
CCOC(=O)c1cc(-c2ccccc2)sc1NC(=S)Nc1cccc(C)n1	69.0*	5.8	0.4	-0.3	25.1	-1.0	56.3*
c1ccc2c(c1)C1=NCCN1c1ccccc1-2	107.2	8.0	0.0	0.2	.	-2.7	.
Cc1cc(C(=O)COC(=O)c2ccc([N+](=O)[O-])o2)c(C)n1CC1CCCO1 (configuration not stated)	71.7*	15.8	-0.1	0.5	4.4	-2.0	53.5*
Cn1cc(CN2CCC(C(=O)NC(c3ccc(F)cc3)c3ccc4ccccc4n3)CC2)c2ccccc21 (configuration not stated)	102.7*	7.7	-0.9	-0.1	.	0.3	97.9*
CCN(CC)CCNC(=O)C(Cl)=C1C(Cl)=C(Cl)C(Cl)=C1Cl	77.9*	-0.7	-0.5	-0.2	.	-2.6	73.9*
COc1ccc(-c2noc(CCC(=O)Nc3cc(Cl)c(OC)cc3OC)n2)cc1	-9.7	0.2	0.9	-0.7	3.6	-2.0	.
COC(=O)c1ccc2nc(C3CCCCC3)c(Cc3cccc(Cl)c3)n2c1	.	.	0.2	-0.2	.	.	.
Cc1cccc(N2CCN(C(=O)c3c(-c4ccccc4Cl)noc3C)CC2)c1C	71.5*	-21.2	0.2	-0.5	7.1	-4.8	65.5*
COc1cccc(/C=N/NC(=O)CNC(=O)COc2ccccc2)c1O	50.6*	9.9	0.1	0.2	30.1	-2.4	0.8
Cc1cccc(NC(=O)CSc2cccc3cccnc23)c1	59.2*	-1.3	0.0	-1.5	0.4	-0.1	-13.8
COc1ccc(-c2nc(-c3ccccc3)c(-c3cc([N+](=O)[O-])ccc3C)[nH]2)cc1OC	50.1*	12.3	1.3	0.1	2.7	1.9	57.7*
CCN1C(=O)C(CC(=O)Nc2ccc(OC)cc2)N(CCN2CCOCC2)C1=S (configuration not stated)	6.6	-3.9	-0.1	-0.7	-1.8	-0.7	.
CCCCN1C(=O)C(CC(=O)NC(c2ccccc2)c2ccccc2)CC(C(=O)N2CCCCCC2)=C1C (configuration not stated)	.	.	-0.4	0.1	.	.	.
CCC/C=C/c1ccc(CN2C(C(C)C)C(=O)N(Cc3cn(Cc4ccco4)nn3)CCS2(=O)=O)cc1 (configuration not stated)	10.0	2.1	0.1	-0.2	.	0.8	.
CN1CCCC(n2nc(Cc3ccc(Cl)cc3)c3ccccc3c2=O)CC1 (configuration not stated)	84.6*	-2.4	0.9	-1.1	2.5	2.5	40.0*
Cc1c(C=O)c2ccccn2c1C(=O)c1cccs1	-2.5	-13.8	0.1	-1.5	2.1	1.2	.
CC1(c2nc3ccccc3[nH]2)c2ccccc2C(=O)N1C1CC1 (configuration not stated)	.	.	0.0	0.9	.	.	.
CC(C)(C)N1C(=O)[C@H]2[C@@H](c3ccc(Br)cc3)N3C(=O)N(c4ccc(Br)cc4)C(=O)[C@@]3(Cc3ccccc3)[C@H]2C1=O	59.6*	23.0	0.2	-0.4	1.5	-0.8	53.7*
Cc1cc(NC(=O)CC2CCCC2)n(-c2nc3ccccc3[nH]2)n1	58.9*	-7.7	-0.2	-0.4	13.3	-1.9	54.0*
Cc1ccc(C(=O)Nc2cccc(C(F)(F)F)c2)cc1NC(=O)c1nccn1C	96.4*!	19.4	-0.2	1.0	-1.5	5.1	9.3
Cc1ccc(Cn2cc(/C=N/NC(=O)Cc3nnc(NC(=O)c4ccc(C)cc4)s3)c3ccccc32)cc1	52.4*	1.9	1.0	-0.6	1.1	0.0	128.3*
CN(C)c1ccc(NC(=O)CSc2nc3ccccc3c(=O)n2C2CCCCC2)cc1	55.2*	12.5	-0.6	0.5	-1.9	0.4	49.4*
Cc1ccsc1-c1nc(C(N)=O)c2[nH]c(=O)n(-c3ccc(Cl)cc3)c2n1	56.6*	11.4	-0.1	-0.7	5.7	-0.4	41.5*
COCCN1Cc2cccc(C(=O)Nc3cccc(-c4nc5ccccc5[nH]4)c3)c2C1=O	79.7*	7.3	1.9	-0.7	9.4	3.5	89.3*
Cc1cc(NC(=O)CSc2nc3ccccc3c(=O)n2C2CCCC2)no1	89.5*	-24.1	-0.1	-0.3	-0.2	-1.8	69.2*
SMILES	TAG inh	MC4R antag cAMP	aDG glyco up	TbMetRS inhib	NTR1 ag	MC4R ag barr	H9c2 TAG conf
Cc1ccc(NC(=O)CN(C)C(=O)Cc2ccc(Cl)c(Cl)c2)cc1	.	4.6	0.1	2.7	2.7	-0.6	.
CCCCNC(=O)C(NC(=O)c1cnc(C)cn1)C(=O)c1ccccc1 (configuration not stated)	.	.	0.9	-0.7	.	.	.
O=C(CSc1cccc2cccnc12)Nc1cc(C(=O)O)cc(C(=O)O)c1	51.9*	-1.9	0.7	-0.5	1.2	-1.5	18.6
O=C(NCc1cccc(C(F)(F)F)c1)c1ccc2sc([C@H]3C[C@H](O)[C@@H](CO)O3)nc2c1	-9.4	-1.7	-0.3	-0.2	.	-1.8	.
COc1ccc(-c2csc(NC(=O)CC(C)C)n2)cc1	65.5*	-7.0	0.2	-1.0	-1.3	0.6	31.7
O=C(NCc1cccc(F)c1)c1[nH]c(C(F)(F)F)nc1-c1ccccc1	.	.	0.0	-0.1	.	.	.
COc1ccc(-c2noc(-c3ccccc3C(=O)Nc3cccnc3)n2)cc1	56.7*	2.7	-0.3	-1.6	0.1	-0.9	32.9
Cc1ccc(C(=O)C2C(=O)C3CCC2C3)cc1 (configuration not stated)	-16.0	5.5	-0.2	0.1	.	-2.0	.
Cc1c(C(=O)NCc2cccc([N+](=O)[O-])c2)sc(=O)n1Cc1ccc(C(C)C)cc1	-15.7	-3.3	-0.1	-0.9	.	2.9	.
Cc1cc(NC(=O)CSc2nc(-c3cccs3)cc(C(F)(F)F)n2)no1	.	-25.0	0.2	-1.7	4.5	2.4	.
CCOC(=O)c1cc(-c2ccccc2)sc1NC(=O)C(C)N1C(=O)NC(C)(c2ccc(Cl)cc2)C1=O (configuration not stated)	75.6*	0.2	0.3	0.2	0.6	-0.7	76.4*
O=C(/C=C/c1ccc(OCCCF)cc1)NCc1ccc(Cl)c(Cl)c1	62.4*	9.2	0.2	-0.6	1.5	8.9*	51.8*
CCOc1ccc(N2C(=O)CC(N(CCc3ccccc3)C(=O)/C=C/C(=O)O)C2=O)cc1 (configuration not stated)	.	0.4	-0.2	-1.1	0.8	-0.3	.
